Shown are actives, neighbours in structure and some others; about 3.7% of the full set was active somewhere.
hERG rescue: shields human hERG channel from block by proarrhythmic agents; CHO-hERG, FluxOR thallium flux, dofetilide IC70 present; activation (rescue from dofetilide block), less the hit threshold, % at 10 µM; 310,000 compounds, 0.51% hits; AID 1511;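 active = activation above the mean of controls blocked by dofetilide plus 5 SD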;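 note: thallium influx through hERG after potassium depolarization seen as dye fluorescence rise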
KCNQ1 act: human KCNQ1 channel potentiation or activation; P51787; CHO-K1 KCNQ1, thallium flux FluxOR fluorescence; stronger effect = higher value; B-score at 10 µM; 310,000 compounds, 0.35% hits; AID 2648;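 active = fluorescence ratio B-score, a plate-corrected score, at least three library SD, with initial intensity B-score within 5 SD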
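Schedule – 37 °C overnight plating, 90-min dark dye load, 20-min compound pretreatment · System – stable KCNQ1 CHO-K1 line · Probe or stimulus – thallium- and potassium-containing depolarizing buffer · Measured by – kinetic FluxOR fluorescence, 10 s baseline plus 110 s post-stimulus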
KCNQ1 inh: blocks the human KCNQ1 potassium channel; P51787; CHO-K1 KCNQ1, FluxOR thallium flux fluorescence; stronger effect = higher value; B-score at 10 µM; 310,000 compounds, 1.3% hits; AID 2642;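 active = compounds whose thallium flux B-score, printed positive for inhibition, exceeds three library SD while starting fluorescence stays within three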;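 note: channel opened by potassium depolarization with thallium stimulus after 20 min compound exposure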
Kir21 block: blocks the mouse Kir2.1 inward-rectifier potassium channel. 310,000 compounds, 0.85% hits. AID 1672. HEK293-Kir2.1, FluxOR thallium flux fluorescence; stronger effect = lower value. B-score at 10 µM. P35561;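 active = fluorescence ratio B-score at or below minus 3 SD of library scores, with starting-brightness B-score within 2 SD, cut at about -4.2 in these data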;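 note: channel flux triggered by added potassium and thallium sulfate stimulus; B-score of peak minus minimum fluorescence over baseline after thallium stimulus; more negative B-score means stronger Kir2.1 block with less thallium influx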
KCNK3 inh: human KCNK3 channel inhibition, primary screen; O14649; CHO-KCNK3 thallium flux, FluxOR fluorescence; stronger effect = lower value; B-score at 10 µM; 340,000 compounds, 0.84% hits; AID 602410;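 active = B-score under library mean minus 4 SD, starting fluorescence ratio at most library mean plus 5 SD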;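 note: more negative B-score means stronger inhibition of thallium flux through KCNK3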
KCNK9 inh: inhibitors of human KCNK9 two-pore domain potassium channel; Q9NPC2; HEK293 KCNK9, FluxOR thallium flux fluorescence; stronger effect = lower value; B-score at 10 µM; 310,000 compounds, 1.2% hits;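 active = ratio B-score over 3 SD below the library mean, with starting fluorescence within 5 SD of its mean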;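 note: negative B-score means less thallium flux so channel inhibition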
Target sequence (Q9NPC2 whole entry, looked up, the tested form may be a part): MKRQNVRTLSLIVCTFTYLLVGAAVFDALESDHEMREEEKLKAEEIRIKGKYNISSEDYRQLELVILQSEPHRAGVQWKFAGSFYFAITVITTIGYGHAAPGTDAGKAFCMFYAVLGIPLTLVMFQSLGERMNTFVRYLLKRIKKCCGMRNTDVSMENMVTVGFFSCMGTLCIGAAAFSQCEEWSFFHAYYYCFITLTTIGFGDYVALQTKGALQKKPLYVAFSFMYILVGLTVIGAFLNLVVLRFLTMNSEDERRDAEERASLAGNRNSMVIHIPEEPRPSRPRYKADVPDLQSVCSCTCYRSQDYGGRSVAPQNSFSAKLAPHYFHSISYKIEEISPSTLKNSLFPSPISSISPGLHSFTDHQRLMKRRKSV
KCNK9 block conf: confirmation of human KCNK9 potassium channel inhibitors; 4,900 compounds, 43% hits; inhibition, % at 10 µM; HEK293 KCNK9 cells, FluxOR thallium flux fluorescence; shares compounds with KCNK9 inh;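 active = thallium signal inhibited by more than 5 SD of the compound-free buffer control wells, on both duplicate plates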;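 note: 0% = assay buffer control wells without compound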
Kir2-1 spec: selectivity of KCNK9 modulators against mouse Kir2.1; AID 492993; Kir2.1 cells, FluxOR thallium flux fluorescence; shares compounds with KCNK9 inh; 4,900 compounds, 4% hits; inhibition, % at 10 µM;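 active = thallium signal drop more than 5 SD beyond the mean of the no-compound control wells, seen in both duplicate plates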;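 note: signal is fluorescence rise after thallium addition divided by baseline fluorescence; plate controls were assay buffer only for no effect and full block by chlorpromazine control for full effect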
HEK293 Tl ctr: second counter-screen for KCNK9 modulators: effect in non-induced cells; inhibition, % at 10 µM; 4,900 compounds, 40% hits; AID 492997; shares compounds with KCNK9 inh; non-induced KCNK9-HEK293, FluxOR thallium flux;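 active = thallium signal drop beyond 5 SD of the untreated control mean, on both duplicate plates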;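 note: plate controls were buffer only IC0 wells for no effect and SID17386958 at its maximal inhibitory level for full effect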
* = called active by the depositor.

Cc1ccc(S(=O)(=O)Nc2ccccc2CNc2ccccn2)cc1 was read as hERG rescue -17, KCNQ1 act inactive, KCNQ1 inh inactive, Kir21 block -4.2, KCNK3 inh inactive and KCNK9 inh inactive.
For COc1ccccc1-n1c(SCC(=O)Nc2cccc(S(N)(=O)=O)c2)nc2ccccc2c1=O the results were hERG rescue -16, KCNQ1 act inactive, KCNQ1 inh inactive, Kir21 block -2.3, KCNK3 inh inactive, KCNK9 inh -8.4*, KCNK9 block conf 34%*, Kir2-1 spec inactive and HEK293 Tl ctr inactive.
`Cn1nc(C(C)(C)C)cc1NC(=O)Nc1ccc(F)cc1F` gave hERG rescue -8, KCNQ1 act inactive, KCNQ1 inh inactive, Kir21 block 0.59, KCNK3 inh inactive and KCNK9 inh inactive.
COC(=O)c1cc2occc2n1Cc1ccc(Cl)cc1 was read as hERG rescue -15, KCNQ1 act inactive, KCNQ1 inh inactive, Kir21 block -0.19, KCNK3 inh inactive and KCNK9 inh inactive.
For CC(C)(C)OC(=O)[C@H](Cc1ccccc1)NC(=O)c1nc[nH]c1C(=O)N1CCc2ccccc2C1 the results were hERG rescue -12, KCNQ1 act inactive, KCNQ1 inh inactive, Kir21 block -0.47, KCNK3 inh inactive, KCNK9 inh inactive, KCNK9 block conf inactive, Kir2-1 spec inactive and HEK293 Tl ctr inactive.
`Cc1cccc(NC(=O)C2c3ccccc3Oc3ccccc32)n1` gave hERG rescue -7, KCNQ1 act inactive, KCNQ1 inh inactive, Kir21 block 0.79, KCNK3 inh inactive and KCNK9 inh inactive.
COc1ccccc1NC(=O)C12CC3CC(C1)CC(c1ccc(C)cc1)(C3)C2 was read as hERG rescue -12, KCNQ1 act inactive, KCNQ1 inh inactive, Kir21 block -0.64, KCNK3 inh inactive, KCNK9 inh inactive, KCNK9 block conf inactive, Kir2-1 spec inactive and HEK293 Tl ctr inactive.
`COc1ccccc1N(CC(=O)Nc1ccc(Br)cc1F)S(=O)(=O)c1cccs1` gave KCNK3 inh inactive.
`Nc1nc(SCc2ccc(Br)cc2)c2ncn(C3OC(CO)C(O)C3O)c2n1` (stereo not drawn) gave KCNK3 inh inactive.
For Cc1cnc(C(=O)Nc2ccc(C)c(S(=O)(=O)N3CCCCCC3)c2)cn1 the results were KCNK3 inh inactive.
O=C(NC1CCCC1)C1CCN(C(=O)c2cc(Cl)ccc2Cl)CC1 was read as hERG rescue -11, KCNQ1 act inactive, KCNQ1 inh inactive, Kir21 block 0.34, KCNK3 inh inactive and KCNK9 inh inactive.
`CNC(=O)CSc1nnc(-c2ccccn2)n1Cc1ccco1` gave hERG rescue -8, KCNQ1 act inactive, KCNQ1 inh inactive, Kir21 block -0.23, KCNK3 inh inactive and KCNK9 inh inactive.
For CCOc1ccccc1NC(=O)c1ccc(Cl)c(NC(=O)CC(c2ccccc2)c2ccccc2)c1 the results were hERG rescue -4, KCNQ1 act inactive, KCNQ1 inh inactive, Kir21 block -0.04, KCNK3 inh inactive, KCNK9 inh -9.9*, KCNK9 block conf 49%*, Kir2-1 spec inactive and HEK293 Tl ctr 30%*.
`Cc1ccccc1C(=O)NC1CC2CCCC(C1)N2Cc1ccccc1` (stereo not drawn) gave hERG rescue -11, KCNQ1 act inactive, KCNQ1 inh inactive, Kir21 block -0.07, KCNK3 inh inactive, KCNK9 inh inactive, KCNK9 block conf inactive, Kir2-1 spec inactive and HEK293 Tl ctr inactive.
For COc1ccc(C(=O)C2CCCN(C(=O)c3ccc4cc[nH]c4c3)C2)c(C)c1 (stereo not drawn) the results were hERG rescue -21, KCNQ1 act inactive, KCNQ1 inh inactive, Kir21 block -0.42, KCNK3 inh inactive, KCNK9 inh inactive, KCNK9 block conf inactive, Kir2-1 spec inactive and HEK293 Tl ctr inactive.
CN(C)CC(O)COc1cccc(OCC(O)CN(C)C)c1 (stereo not drawn) was read as hERG rescue -5, KCNQ1 act inactive, KCNQ1 inh inactive, Kir21 block -0.19, KCNK3 inh inactive and KCNK9 inh inactive.
For Cc1ccc(NS(=O)(=O)c2cccc(C(=O)NCCc3c[nH]c4ccccc34)c2)c(C)c1 the results were hERG rescue -17, KCNQ1 act inactive, KCNQ1 inh inactive, Kir21 block 1.1, KCNK3 inh inactive, KCNK9 inh inactive, KCNK9 block conf inactive, Kir2-1 spec inactive and HEK293 Tl ctr 27%*.
CNc1ccc(/C=C/C(=O)c2cccc3ccccc23)cc1[N+](=O)[O-] was read as hERG rescue -12, KCNQ1 act inactive, KCNQ1 inh inactive, Kir21 block 0.74, KCNK3 inh inactive, KCNK9 inh -11*, KCNK9 block conf 48%*, Kir2-1 spec inactive and HEK293 Tl ctr 36%*.
Screening CC[C@@]1(C(=O)OC)N[C@H](CN(C)S(=O)(=O)c2ccc(OC(F)(F)F)cc2)[C@@H]2C(=O)N(C)C(=O)[C@@H]21 returned KCNK3 inh inactive.
Screening O=C(CNC(=O)c1ccccc1F)NCCc1ccccc1F returned KCNK3 inh inactive.
For COC(=O)C1=C(C)N(Cc2ccccc2)C(=O)/C1=C\c1ccco1 the results were hERG rescue -6, KCNQ1 act inactive, KCNQ1 inh inactive, Kir21 block -0.29, KCNK3 inh inactive and KCNK9 inh inactive.
`Cc1cccc(-n2c(SCC(N)=O)nc3c(c2=O)C2(CCCC2)Cc2ccccc2-3)c1` gave hERG rescue -6, KCNQ1 act inactive, KCNQ1 inh inactive, Kir21 block 1.7, KCNK3 inh inactive, KCNK9 inh -9*, KCNK9 block conf 53%*, Kir2-1 spec inactive and HEK293 Tl ctr 35%*.
Cc1cccc(-n2c(=O)c3c(n4cnnc24)-c2ccccc2CC32CCCCC2)c1 was read as hERG rescue -14, KCNQ1 act inactive, KCNQ1 inh inactive, Kir21 block -1.1, KCNK3 inh inactive and KCNK9 inh inactive.
For O=C(NCCc1ccccc1)c1n[nH]c2ccccc12 the results were hERG rescue -17, KCNQ1 act inactive, KCNQ1 inh inactive, Kir21 block 0.67, KCNK3 inh inactive and KCNK9 inh inactive.

Bioassay records as filed in PubChem BioAssay.
